Series [1] concerns the target T1, Endothelin receptor type B (Rattus norvegicus, UniProt P21451).
T1 sequence (P21451 whole entry): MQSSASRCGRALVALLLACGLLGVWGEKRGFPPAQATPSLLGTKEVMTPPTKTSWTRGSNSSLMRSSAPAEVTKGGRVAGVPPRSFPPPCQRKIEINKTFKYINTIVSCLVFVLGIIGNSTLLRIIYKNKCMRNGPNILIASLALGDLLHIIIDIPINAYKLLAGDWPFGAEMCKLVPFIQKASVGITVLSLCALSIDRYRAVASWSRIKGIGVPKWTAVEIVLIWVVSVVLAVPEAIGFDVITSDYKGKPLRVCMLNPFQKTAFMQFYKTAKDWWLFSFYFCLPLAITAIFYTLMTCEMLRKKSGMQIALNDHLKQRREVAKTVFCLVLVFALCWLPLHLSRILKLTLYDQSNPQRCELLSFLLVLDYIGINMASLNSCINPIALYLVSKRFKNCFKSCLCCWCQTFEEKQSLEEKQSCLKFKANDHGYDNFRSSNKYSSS
Nature of the series: Inhibition of binding to Endothelin B receptor of rat cerebellar membranes. Format: cell membranes, Membrane. The gist of the method: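 Competition binding assays: ETA on rabbit renal vascular smooth muscle cells, ETB on rat cerebellar membranes. Each IC50 comes from a single competition experiment with points measured in duplicate. Where more than one IC50 was determined, values are given as mean ± SEM.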

The next series relates to Caco-2. Nature of the series: Permeability in Caco-2 Cell monolayers for the compound. Format: functional, cell-based. To be noted: Homo sapiens. The gist of the method:
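Transport measured across Caco-2 monolayers (human colon adenocarcinoma line that differentiates to an enterocyte-like phenotype). Each value is the mean of three to five cell monolayers, with standard errors.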

Series [2] can be described thus: Stability in rat intestinal perfusate. The series is classed as ADME. The gist of the method: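 Stability measured by incubation in rat intestinal perfusate in vitro. Values are the mean of at least three determinations ± SEM from two perfusate preparations. Perfusate leucine aminopeptidase activity was 0.05–0.32 nkat/mL. Degradation was also checked with a potato tuber carboxypeptidase inhibitor added.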

For series [3], the species on record is Oryctolagus cuniculus. Nature of the series: Ability to antagonize […] SRTX-6c stimulated vasoconstriction in vitro in rabbit pulmonary artery. Format: functional. The note with it: read-out: pA2 (converted).
The species named for series [4] is Oryctolagus cuniculus. Nature of the series: Ability to antagonize endothelin -1 (ET-1) stimulated vasoconstriction in vitro in rabbit femoral artery. Format: functional. To be noted: read-out: pA2 (converted).

Numbered stars: 1 amine (or outer) side, 2 acyl side, 3 side chain; on linkers, the order of the positions; unused ones are H or OH. Square brackets hold non-standard residues; d marks the D form. Peptide text beside a SMILES is read from it. dGly(5-dibenzosuberyl) = N[C@@H](C(=O)O)C1c2ccccc2CCc2ccccc21; X2 = O=C([C@@H](N[*:1])C1c2ccccc2CCc2ccccc21)[*:2]; NMeDip = CN[C@H](C(=O)O)C(c1ccccc1)c1ccccc1; NMeW = CN[C@@H](Cc1c[nH]c2ccccc12)C(=O)O; Dip = N[C@H](C(=O)O)C(c1ccccc1)c1ccccc1; NMeI = CC[C@H](C)[C@H](NC)C(=O)O; NMeD = CN[C@@H](CC(=O)O)C(=O)O

For `CC[C@H](C)[C@H](NC(=O)[C@@H](NC(=O)[C@H](CC(=O)O)N(C)C(=O)[C@H](CC(C)C)NC(=O)[C@@H](NC(C)=O)C(c1ccccc1)c1ccccc1)[C@@H](C)CC)C(=O)N[C@@H](Cc1c[nH]c2ccccc12)C(=O)O` (Ac-[Dip]L[NMeD]IIW-OH), the IC50 (as a rule, the concentration needed to halve the response being measured) in series [1] turned out to be 1500 nM.

For the molecule `CC[C@H](C)[C@H](NC(=O)[C@H](CC(=O)O)NC(=O)[C@H](CC(C)C)N(C)C(=O)[C@H](NC(C)=O)C(c1ccccc1)c1ccccc1)C(=O)N[C@H](C(=O)N[C@@H](Cc1c[nH]c2ccccc12)C(=O)O)[C@@H](C)CC`, the IC50 in series [1] came out at 600 nM.

`CC[C@H](C)[C@H](NC(=O)[C@H](CC(=O)O)NC(=O)[C@H](CC(C)C)NC(=O)[C@@H](NC(C)=O)C1c2ccccc2CCc2ccccc21)C(=O)N[C@H](C(=O)N[C@@H](Cc1c[nH]c2ccccc12)C(=O)O)[C@@H](C)CC` (Ac-[X2]LDIIW-OH): the Permeability (10e4*cm min-1) in the series with Caco-2 worked out at 4.7.

Regarding `CC[C@H](C)[C@H](NC(=O)[C@H](CC(=O)O)NC(=O)[C@H](CC(C)C)NC(=O)[C@H](NC(C)=O)C1c2ccccc2CCc2ccccc21)C(=O)N[C@H](C(=O)N[C@@H](Cc1c[nH]c2ccccc12)C(=O)O)[C@@H](C)CC` (Ac-[dGly(5-dibenzosuberyl)]LDIIW-OH), in series [2], the half-life (in general, the time in which the quantity being followed falls by half) came out at 0.177 h. Further, the Kb in the series listed under Oryctolagus cuniculus [3] is 100 nM; in the series filed under Oryctolagus cuniculus [4], 158 nM.

`CC[C@H](C)[C@H](NC(=O)[C@H](CC(=O)O)NC(=O)[C@H](CC(C)C)NC(=O)[C@@H](NC(C)=O)C(c1ccccc1)c1ccccc1)C(=O)N[C@H](C(=O)N[C@@H](Cc1c[nH]c2ccccc12)C(=O)O)[C@@H](C)CC` (Ac-[Dip]LDIIW-OH) registered a half-life in series [2] of 0.302 h. In the series with Caco-2, this molecule gave a Permeability (10e4*cm min-1) of 2. Further, the Kb is 501 nM in the series filed under Oryctolagus cuniculus [3] and 251 nM in the series filed under Oryctolagus cuniculus [4].

Turning to `CC[C@H](C)[C@H](NC(=O)[C@H](CC(=O)O)NC(=O)[C@H](CC(C)C)NC(=O)[C@H](NC(C)=O)C1c2ccccc2CCc2ccccc21)C(=O)N(C)[C@H](C(=O)N[C@@H](Cc1c[nH]c2ccccc12)C(=O)O)[C@@H](C)CC`, in series [2], the half-life is 8.97 h. For the same molecule, the Kb in the series listed under Oryctolagus cuniculus [4] was 50.1 nM.

For the molecule `CC[C@H](C)[C@H](NC(=O)[C@H](CC(=O)O)NC(=O)[C@H](CC(C)C)NC(=O)[C@H](C(c1ccccc1)c1ccccc1)N(C)C(C)=O)C(=O)N[C@H](C(=O)N[C@@H](Cc1c[nH]c2ccccc12)C(=O)O)[C@@H](C)CC` (Ac-[NMeDip]LDIIW-OH), the IC50 in series [1] was 8000 nM.

In series [2], `CC[C@H](C)[C@H](NC(=O)[C@H](CC(=O)O)NC(=O)[C@H](CC(C)C)NC(=O)[C@@H](NC(C)=O)C(c1ccccc1)c1ccccc1)C(=O)N(C)[C@H](C(=O)N[C@@H](Cc1c[nH]c2ccccc12)C(=O)O)[C@@H](C)CC` (Ac-[Dip]LDI[NMeI]W-OH) had a half-life of 14.6 h. For the same molecule, the Permeability (10e4*cm min-1) in the series on Caco-2 is 2. The molecule also came in with an IC50 in series [1] of 80 nM.

Molecule `CC[C@H](C)[C@H](NC(=O)[C@@H](NC(=O)[C@H](CC(=O)O)NC(=O)[C@H](CC(C)C)NC(=O)[C@H](NC(C)=O)C(c1ccccc1)c1ccccc1)[C@@H](C)CC)C(=O)CNC(=O)[C@@H](N)Cc1c[nH]c2ccccc12` had an IC50 in series [1] of over 250 nM.

Regarding `CC[C@H](C)[C@H](NC(=O)[C@H](CC(=O)O)NC(=O)[C@H](CC(C)C)NC(=O)[C@@H](NC(C)=O)C(c1ccccc1)c1ccccc1)C(=O)N[C@H](C(=O)N(C)[C@@H](Cc1c[nH]c2ccccc12)C(=O)O)[C@@H](C)CC` (Ac-[Dip]LDII[NMeW]-OH), the IC50 in series [1] was 11000 nM. That is a double-digit micromolar value.

Regarding `CC[C@H](C)[C@H](NC(=O)[C@H]([C@@H](C)CC)N(C)C(=O)[C@H](CC(=O)O)NC(=O)[C@H](CC(C)C)NC(=O)[C@@H](NC(C)=O)C(c1ccccc1)c1ccccc1)C(=O)N[C@@H](Cc1c[nH]c2ccccc12)C(=O)O` (Ac-[Dip]LD[NMeI]IW-OH), the concentration for half-maximal inhibition (IC50) in series [1] is over 1000 nM.

`CC[C@@H](C)[C@H](C(=O)N[C@@H](Cc1c[nH]c2ccccc12)C(=O)O)N(C)C(=O)[C@@H](NC(=O)[C@@H](CC(=O)O)NC(=O)[C@H](CC(C)C)NC(=O)[C@H](NC(C)=O)C1c2ccccc2CCc2ccccc21)[C@@H](C)CC`: the Permeability (10e4*cm min-1) with Caco-2 is 6.3.

The values above are taken from ChEMBL document CHEMBL1130387, “Design of a potent combined pseudopeptide endothelin-A/endothelin-B receptor antagonist, Ac-DBhg16-Leu-Asp-Ile-[NMe]Ile-Trp21 (PD 156252): examination of its pharmacokinetic and spectral properties” (J Med Chem, 1997).
